A selection: hits, their analogues and other compounds. The true share with any hit is near 1.6%.
Neddyl block – inhibitors of human cullin neddylation | P61081+Q13564 | 360,000 tested, 0.58% active | calls only at 25 µM | TR-FRET cullin neddylation, biochemical | AID 651699; in the data active = inhibition above about 36%
proKLK7 act – proKLK7 (human) activation, primary screen; P49862; purified proKLK7, EDANS-DABCYL substrate fluorescence; 100% is mature enzyme control, 0% vehicle; activation, % at 7 µM; 370,000 tested, 0.9% active; AID 652039;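 active = activation above the mean of all tested compounds plus 3 SD, computed per campaign excluding outliers beyond control limits, cut at about 13% in these data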
Target sequence (P49862 whole entry, looked up): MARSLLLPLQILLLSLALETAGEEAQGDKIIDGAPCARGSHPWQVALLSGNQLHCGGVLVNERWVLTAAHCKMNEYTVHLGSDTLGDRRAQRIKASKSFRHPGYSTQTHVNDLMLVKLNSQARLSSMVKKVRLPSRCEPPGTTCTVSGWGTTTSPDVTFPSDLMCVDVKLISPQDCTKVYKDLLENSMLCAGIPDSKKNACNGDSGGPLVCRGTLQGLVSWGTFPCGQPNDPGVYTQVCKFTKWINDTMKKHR
procasp3 activ – procaspase-3 (human) activation; recombinant procaspase-3 D3A, Ac-DEVD-pNA absorbance 405 nm; activation, % at 8.5 µM; 330,000 tested, 0.11% active;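 active = activation above the mean of all tested compounds plus 3 SD, cut at about 21% in these data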;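 also: 0% = DMSO alone and 100% = DMSO wells spiked with extra 5 µM PC-3 D3A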
Target sequence (P42574 whole entry D9A/D28A/D175A): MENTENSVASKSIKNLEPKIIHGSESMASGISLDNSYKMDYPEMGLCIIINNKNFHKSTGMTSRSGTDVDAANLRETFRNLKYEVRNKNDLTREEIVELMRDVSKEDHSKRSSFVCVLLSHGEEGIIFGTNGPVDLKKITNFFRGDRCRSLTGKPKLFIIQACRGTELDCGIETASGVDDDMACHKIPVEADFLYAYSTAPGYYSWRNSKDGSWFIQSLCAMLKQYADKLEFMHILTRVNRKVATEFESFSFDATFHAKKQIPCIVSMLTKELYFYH
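System: Procaspase-3 D3A mutant. Medium: Zinc-free 300 mM NaCl, 50 mM HEPES, 0.01% Triton X-100. Schedule: 1 h preincubation plus 2 h reaction at 25 °C. Measured by: 405 nm absorbance of p-nitroaniline, reads at 0 and 120 min. Read-out: percent activation relative to control range.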
proCasp7 act – activates human procaspase-7, counter-screen for procaspase-3 activators | P55210 | activation, % at 8.5 µM | 330,000 tested, 0.093% active | recombinant procaspase-7, Ac-DEVD-pNA absorbance 405 nm; D23A/D198A/D206A triple mutant, cannot self-cleave; scale: DMSO 0, 5 µM enzyme 100;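 active = percent activation above the screen-wide mean plus 3 SD, cut at about 25% in these data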
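buffer or medium = Zinc-free HEPES/NaCl buffer, pH 7.4 | material = Procaspase-7 triple mutant (PC-7 D3A) | input = 2 µM procaspase-7 mutant as dispensed | signal = Epi-absorbance of released pNA at 405 nm, two timepoints | timing = 1 h preincubation, 2 h reaction | replicates = singlicate compound testing | evaluation = % activation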
Neddyl conf – cullin neddylation inhibition, confirmation. shares compounds with Neddyl block. TR-FRET cullin neddylation biochemical assay. calls only at 25 µM. 1,800 tested, 13% active. AID 652217; in the data active = inhibition above about 40%;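 also: neddylation substrate is the cullin 1 ring ligase complex with SKP2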
Active calls of the source: *.

For CCCCCNc1nc(N2CCCC2)c2c(c1C#N)CCN(C)C2 the results were Neddyl block active, proKLK7 act 4, procasp3 activ -3, proCasp7 act -11 and Neddyl conf inactive.
`COCC(C)NC(=O)c1ccc2nc(-c3ccccc3)c(-c3ccccc3)nc2c1` (stereo not given) gave Neddyl block active, proKLK7 act -7, procasp3 activ -5, proCasp7 act -5 and Neddyl conf active.
Screening Nc1cc(S(=O)(=O)O)cc2ccc(S(=O)(=O)O)cc12 returned Neddyl block active and proKLK7 act -18.
Screening COc1cccc(-c2cc(=O)[nH][nH]2)c1 returned Neddyl block inactive, proKLK7 act 0, procasp3 activ -5 and proCasp7 act -16.
COCCn1c(=N)c(S(=O)(=O)c2ccc(F)cc2)cc2c(=O)n3ccccc3nc21 was read as Neddyl block active, proKLK7 act 1, procasp3 activ -34, proCasp7 act -32 and Neddyl conf inactive.
CCC(=O)Oc1ccc(C(=O)Nc2ccc3c(c2)C(=O)N(C2CCCCC2)C3=O)cc1 was read as Neddyl block active, proKLK7 act -8, procasp3 activ -5, proCasp7 act 8 and Neddyl conf inactive.
COC(=O)c1cc(OC)c(OC)c(OC)c1N was read as Neddyl block active, proKLK7 act 1, procasp3 activ -5, proCasp7 act -3 and Neddyl conf inactive.
`COc1ncccc1-c1nnn(-c2ccc(Cl)nc2)n1` gave Neddyl block active, proKLK7 act -1, procasp3 activ 12, proCasp7 act -7 and Neddyl conf inactive.
CCOC(=O)c1ccccc1N=Cc1c(O)c2ccccc2oc1=O was read as Neddyl block active, proKLK7 act -3, procasp3 activ 8, proCasp7 act 5 and Neddyl conf inactive.
For Cc1ccc(-n2nc3ccc(N)cc3n2)cc1Cl the results were proKLK7 act -49, procasp3 activ 20 and proCasp7 act 9.
Screening CC(C)Nc1ncnc2c1ncn2[C@H]1CN(Cc2ccco2)C[C@@H](CO)O1 returned Neddyl block inactive and proKLK7 act 0.
For Clc1ccc(-n2c(Cc3cccs3)nnc2SC/C=C/c2ccccc2)cc1 the results were proKLK7 act 0.
For CSc1ccccc1NC(=S)N/N=C/c1cccn1Cc1ccc(F)cc1 the results were Neddyl block active, proKLK7 act -1, procasp3 activ -7, proCasp7 act -10 and Neddyl conf inactive.
COc1ccc(C=CC(=O)c2ccc([N+](=O)[O-])cc2)cc1 was read as Neddyl block inactive and proKLK7 act 0.
Screening Cc1ccccc1NC(=O)[C@H]1CC(=O)O[C@@H]1c1ccccc1 returned proKLK7 act 0.
`COc1ccc2c(c1)CO[C@H]([C@H](O)CO)[C@H]2/C=C/c1ccccc1` gave proKLK7 act 0.
For Cc1cc(C(F)(F)F)c(C#N)c(SCC(=O)Nc2nc3ccccc3s2)n1 the results were Neddyl block inactive, proKLK7 act -21, procasp3 activ -3 and proCasp7 act -8.
`COc1cc(NC(=O)c2cccs2)c(OC)cc1NC(=O)CCC(=O)Nc1ccc2ncccc2c1` gave Neddyl block inactive and proKLK7 act 68*.
Screening CCOc1cc(/C=C(/C#N)c2nc3ccccc3[nH]2)ccc1OCc1ccc(C(=O)O)o1 returned Neddyl block active, proKLK7 act -1, procasp3 activ 3, proCasp7 act -2 and Neddyl conf inactive.
O=C(Oc1ccc(Cl)c2cccnc12)C12CC3CC(CC(C3)C1)C2 was read as Neddyl block inactive, proKLK7 act 0, procasp3 activ -4 and proCasp7 act -2.
Screening CCc1ccc(N(C(=O)c2snc(C(N)=O)c2N)C(C(=O)NC2CCCC2)c2ccco2)cc1 (stereo not given) returned Neddyl block active, proKLK7 act 0, procasp3 activ -3, proCasp7 act 6 and Neddyl conf inactive.
For COc1cccc(/C=C/C(=O)OCC(=O)Nc2nnc(-c3ccccc3)o2)c1 the results were Neddyl block active, procasp3 activ 7, proCasp7 act 6 and Neddyl conf inactive.
For COC(=O)c1ccc(CNC(=O)COC(=O)/C=C/c2cccc(OC)c2)cc1 the results were Neddyl block active, proKLK7 act 7 and Neddyl conf inactive.
`CC(C)NC(=O)N[C@H]1C[C@@H]2O[C@@H](CO)CC[C@@H]2O[C@@H]1CCc1ccc(-c2ccccc2F)cc1` gave proKLK7 act 0.
`Cc1nn(C)c(C)c1CN(C)C(=O)c1cc2nc(-c3ccco3)cc(C(F)(F)F)n2n1` gave Neddyl block active, proKLK7 act 5, procasp3 activ -1, proCasp7 act -8 and Neddyl conf inactive.
Screening CC(=O)Nc1cc(OC(C)=O)c2nonc2c1OC(C)=O returned Neddyl block inactive, proKLK7 act 40*, procasp3 activ -12 and proCasp7 act -10.
C=CCNC(=O)Nc1ccc2c(c1)[C@]1(CC(=O)N(CC(C)C)C1c1ccccc1)C(=O)N2C (stereo not given in full) was read as proKLK7 act 1.
For Nc1ccc(C(=O)N/N=C/c2sc(N3CCOCC3)nc2-c2ccccc2)cc1 the results were Neddyl block active, proKLK7 act 3, procasp3 activ 8, proCasp7 act 7 and Neddyl conf inactive.
COc1ccc2[nH]c(C(=O)O)c(NS(=O)(=O)c3ccc(C)cc3C)c2c1 was read as Neddyl block active, proKLK7 act 2, procasp3 activ -8 and proCasp7 act -1.
For COc1ccc(-n2c(O)c(/C=N/NS(=O)(=O)c3cc(C)ccc3C)c3ccccc3c2=O)cc1OC the results were Neddyl block inactive, proKLK7 act 10, procasp3 activ -3 and proCasp7 act -2.
`NC(=O)c1nn(CC(=O)Nc2ccc3c(c2)OCO3)cc1[N+](=O)[O-]` gave Neddyl block inactive, proKLK7 act -1, procasp3 activ 5 and proCasp7 act -3.
CCC/C(=C1/c2ccccc2C(=O)N1c1ccccc1)c1ccc2[nH]ccc2c1 was read as Neddyl block active, proKLK7 act -53, procasp3 activ 3, proCasp7 act 20 and Neddyl conf inactive.
For COC(=O)c1[nH]c2ccc(C)cc2c1NC(=O)CCN1CCN(Cc2ccc3c(c2)OCO3)CC1 the results were Neddyl block active, proKLK7 act 2, procasp3 activ 1, proCasp7 act -7 and Neddyl conf inactive.
For Cc1[nH]n(-c2ccccc2)c(=O)c1/C=N/NC(=O)c1ccc(O)cc1O the results were Neddyl block active, procasp3 activ -27 and proCasp7 act -50.

Bioassay records from PubChem.
